The source made the active and inactive calls. No cut-off for these calls is given here.
How the values were obtained:
Mus musculus [1] = assay: Immunostimulatory activity in C57BL/6 mouse assessed as inhibition of TLR7 agonist-induced IL10 production in serum at 5 mg/kg, sc administered 24 hrs prior to TLR7 agonist challenge measured after 2 hrs by Luminex multiplex assay; assay type: functional; conditions: C57BL/6, sc, route subcutaneous
Mus musculus [2] = assay: Immunostimulatory activity in C57BL/6 mouse assessed as inhibition of TLR3 agonist-induced MIG production in serum at 10 mg/kg, sc administered 24 hrs prior to TLR3 agonist challenge measured after 2 hrs by Luminex multiplex assay
Mus musculus [3] = assay: Immunostimulatory activity in C57BL/6 mouse assessed as inhibition of TLR7 agonist-induced IL6 production in serum at 5 mg/kg, sc administered 24 hrs prior to TLR7 agonist challenge measured after 2 hrs by Luminex multiplex assay; assay type: functional; conditions: C57BL/6, sc, route subcutaneous
Mus musculus [4] = assay: Immunostimulatory activity in C57BL/6 mouse assessed as inhibition of 5'-CTATCTGACGTTCTCTGT-3'-induced MIG production in serum at 5 mg/kg, sc administered 24 hrs prior to 5'-CTATCTGACGTTCTCTGT-3' challenge measured after 2 hrs by Luminex multiplex assay; assay type: functional; conditions: C57BL/6, sc, route subcutaneous
Mus musculus [5] = assay: Immunostimulatory activity in C57BL/6 mouse assessed as inhibition of TLR3 agonist-induced MCP1 production in serum at 10 mg/kg, sc administered 24 hrs prior to TLR3 agonist challenge measured after 2 hrs by Luminex multiplex assay
Mus musculus [6] = assay: Immunostimulatory activity in C57BL/6 mouse assessed as inhibition of 5'-CTATCTGACGTTCTCTGT-3'-induced IL10 production in serum at 5 mg/kg, sc administered 24 hrs prior to 5'-CTATCTGACGTTCTCTGT-3' challenge measured after 2 hrs by Luminex multiplex assay; assay type: functional; conditions: C57BL/6, sc, route subcutaneous
Mus musculus [7] = assay: Immunostimulatory activity in C57BL/6 mouse assessed as inhibition of 5'-CTATCTGACGTTCTCTGT-3'-induced IL12 production in serum at 10 mg/kg, sc administered 48 hrs prior to 5'-CTATCTGACGTTCTCTGT-3' challenge measured after 2 hrs by sandwich ELISA; assay type: functional; conditions: C57BL/6, sc, route subcutaneous
Method in brief: (§1)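 C57BL/6 mice received 10 mg/kg ODN sc in the right flank. The TLR9 agonist ODN was then given at 0.5 mg/kg sc in the left flank 24, 48 or 72 h later. Serum IL-12 was measured by ELISA 2 h after challenge. Naive serum served as reference. Representative of three experiments.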

Mus musculus [8] = assay: Immunostimulatory activity in sc dosed C57BL/6 mouse assessed as inhibition of 5'-CTATCTGACGTTCTCTGT-3'-induced IL12 production in serum administered 24 hrs prior to 5'-CTATCTGACGTTCTCTGT-3' challenge measured after 2 hrs by sandwich ELISA; assay type: functional, organism-based
Method in brief: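 Test ODN was given sc in the right flank of C57BL/6 mice at 2, 5 or 10 mg/kg. After 24 h (or 24, 48 or 72 h in the duration study), the agonist ODN was given sc in the left flank at 0.25, 0.5 or 1 mg/kg (0.5 mg/kg by default). Serum was taken 2 h later by retro-orbital bleed, and IL-12 was measured by sandwich ELISA.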

Mus musculus [9] = assay: Immunostimulatory activity in C57BL/6 mouse assessed as inhibition of LPS-induced IL6 production in serum at 10 mg/kg, sc administered 24 hrs prior to LPS challenge measured after 2 hrs by Luminex multiplex assay
Mus musculus [10] = assay: Immunostimulatory activity in C57BL/6 mouse assessed as inhibition of TLR3 agonist-induced TNFalpha production in serum at 10 mg/kg, sc administered 24 hrs prior to TLR3 agonist challenge measured after 2 hrs by Luminex multiplex assay
Mus musculus [11] = assay: Immunostimulatory activity in C57BL/6 mouse assessed as inhibition of 5'-CTATCTGACGTTCTCTGT-3'-induced IL12 production in serum at 5 mg/kg, sc administered 24 hrs prior to 5'-CTATCTGACGTTCTCTGT-3' challenge measured after 2 hrs by sandwich ELISA; assay type: functional; conditions: C57BL/6, sc, route subcutaneous
Method in brief: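 C57BL/6 mice were pretreated sc in the right flank with 2, 5 or 10 mg/kg ODN. After 24 h, the TLR9 agonist ODN was given at 0.5 mg/kg sc in the left flank. Serum IL-12 was measured by ELISA 2 h later. Representative of two experiments.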

Mus musculus [12] = assay: Immunostimulatory activity in C57BL/6 mouse assessed as inhibition of 0.5 mg/kg 5'-CTATCTGACGTTCTCTGT-3'-induced IL12 production in serum at 10 mg/kg, sc administered 24 hrs prior to 5'-CTATCTGACGTTCTCTGT-3' challenge measured after 2 hrs by sandwich ELISA; assay type: functional
Method in brief: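 C57BL/6 mice received 10 mg/kg ODN sc in the right flank. After 24 h, the CpG TLR9 agonist ODN was given sc in the left flank at 0.25, 0.5 or 1 mg/kg. Serum IL-12 was measured by ELISA 2 h after challenge. Naive mice served as reference. Representative of two experiments.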

Mus musculus [13] = assay: Immunostimulatory activity in C57BL/6 mouse assessed as inhibition of TLR7 agonist-induced KC production in serum at 5 mg/kg, sc administered 24 hrs prior to TLR7 agonist challenge measured after 2 hrs by Luminex multiplex assay; assay type: functional; conditions: C57BL/6, sc, route subcutaneous
Mus musculus [14] = assay: Immunostimulatory activity in C57BL/6 mouse assessed as inhibition of LPS-induced IL10 production in serum at 10 mg/kg, sc administered 24 hrs prior to LPS challenge measured after 2 hrs by Luminex multiplex assay
Mus musculus [15] = assay: Immunostimulatory activity in C57BL/6 mouse assessed as inhibition of 5'-CTATCTGACGTTCTCTGT-3'-induced IL12 production in serum at 10 mg/kg, sc administered 72 hrs prior to 5'-CTATCTGACGTTCTCTGT-3' challenge measured after 2 hrs by sandwich ELISA; assay type: functional; conditions: C57BL/6, sc, route subcutaneous; method in brief: as §1
Mus musculus [16] = assay: Immunostimulatory activity in C57BL/6 mouse assessed as inhibition of LPS-induced IL12 production in serum at 10 mg/kg, sc administered 24 hrs prior to LPS challenge measured after 2 hrs by Luminex multiplex assay
Mus musculus [17] = assay: Immunostimulatory activity in C57BL/6 mouse assessed as inhibition of 5'-CTATCTGACGTTCTCTGT-3'-induced IL6 production in serum at 5 mg/kg, sc administered 24 hrs prior to 5'-CTATCTGACGTTCTCTGT-3' challenge measured after 2 hrs by Luminex multiplex assay; assay type: functional; conditions: C57BL/6, sc, route subcutaneous
Mus musculus [18] = assay: Immunostimulatory activity in C57BL/6 mouse assessed as inhibition of 5'-CTATCTGACGTTCTCTGT-3'-induced TNFalpha production in serum at 5 mg/kg, sc administered 24 hrs prior to 5'-CTATCTGACGTTCTCTGT-3' challenge measured after 2 hrs by Luminex multiplex assay; assay type: functional; conditions: C57BL/6, sc, route subcutaneous

For `COC1[C@H](n2cnc3c(=O)[nH]c(N)nc32)O[C@H](COP(=O)(S)O[C@H]2C[C@H](n3cc(C)c(N)nc3=O)O[C@@H]2COP(=O)(S)O[C@H]2C[C@H](n3cnc4c(N)ncnc43)O[C@@H]2COP(=O)(S)O[C@H]2C[C@H](n3cnc4c(=O)[nH]c(N)nc43)O[C@@H]2COP(=O)(S)O[C@H]2C[C@H](n3cc(C)c(=O)[nH]c3=O)O[C@@H]2COP(=O)(S)O[C@H]2C[C@H](n3ccc(N)nc3=O)O[C@@H]2COP(=O)(S)O[C@H]2C[C@H](n3cc(C)c(=O)[nH]c3=O)O[C@@H]2COP(=O)(S)O[C@H]2C[C@H](n3cnc4c(N)ncnc43)O[C@@H]2COP(=O)(S)O[C@H]2C[C@H](n3cc(C)c(=O)[nH]c3=O)O[C@@H]2COP(=O)(S)O[C@H]2C[C@H](n3ccc(N)nc3=O)O[C@@H]2CO)[C@H]1OP(=O)(S)OC[C@H]1O[C@@H](n2cc(C)c(=O)[nH]c2=O)C[C@@H]1OP(=O)(S)OC[C@H]1O[C@@H](n2cc(C)c(=O)[nH]c2=O)C[C@@H]1OP(=O)(S)OC[C@H]1O[C@@H](n2ccc(N)nc2=O)C[C@@H]1OP(=O)(S)OC[C@H]1O[C@@H](n2cc(C)c(=O)[nH]c2=O)C[C@@H]1OP(=O)(S)OC[C@H]1O[C@@H](n2ccc(N)nc2=O)C[C@@H]1OP(=O)(S)OC[C@H]1O[C@@H](n2cc(C)c(=O)[nH]c2=O)C[C@@H]1OP(=O)(S)OC[C@H]1O[C@@H](n2cnc3c(=O)[nH]c(N)nc32)C[C@@H]1OP(=O)(S)OC[C@H]1O[C@@H](n2cc(C)c(=O)[nH]c2=O)C[C@@H]1O` (stereo partly drawn), the inhibition in vivo at 5 mg/kg (Mus musculus [1]) was 50%, the Activity (Mus musculus [2]) was “inactive” and the inhibition in vivo at 5 mg/kg (Mus musculus [3]) was 50%. The inhibition in vivo at 5 mg/kg (Mus musculus [4]) was 50%, the Activity (Mus musculus [5]) was “inactive” and the inhibition in vivo at 5 mg/kg (Mus musculus [6]) was 50%. The inhibition in vivo at 10 mg/kg (Mus musculus [7]) was 57%, the Activity (Mus musculus [8]) was “Dose-dependent effect” and the Activity (Mus musculus [9]) was “inactive”. For the same molecule, the Activity (Mus musculus [10]) was “inactive”, the inhibition in vivo at 5 mg/kg (Mus musculus [11]) was 66% and the “inhibition (INH)” value (Mus musculus [12]) was 66%. For the same molecule, the inhibition in vivo at 5 mg/kg (Mus musculus [13]) was 50%, the Activity (Mus musculus [14]) was “inactive” and the inhibition in vivo at 10 mg/kg (Mus musculus [15]) was 35%. For the same molecule, the Activity (Mus musculus [16]) was “inactive”, the inhibition in vivo at 5 mg/kg (Mus musculus [17]) was 50% and the inhibition in vivo at 5 mg/kg (Mus musculus [18]) was 50%.
